Test results as given in the array DNA melting data of Ke et al. (doi:10.1101/2024.01.08.574731).

How the values were obtained:
[1] = melting temperature; fluorescence melt of hairpins on a sequencing array, two-state fit, raised by 9.35 °C to match UV melts; details: sodium 0.088 M
How it was run: (§1)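 Library hairpins on a sequenced MiSeq flow cell carried annealed Cy3 and quencher oligos, and their Cy3 fluorescence was imaged in 50 mM Na-HEPES pH 8.0 with 25 mM NaCl, in 2.5 °C steps up to 60 °C. Signals were normalised to Cy3 before quenching and to control constructs. Melting temperature and folding enthalpy were obtained from bootstrapped two-state fits, combined by inverse-variance weighting across four replicates, and the fitted temperatures were then raised by 9.35 °C to match UV melts.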

[2] = folding enthalpy; higher = less favourable; fluorescence melt of hairpins on a sequencing array, two-state fit; details: sodium 0.088 M
How it was run: as §1

Sequence	Tm [1] [°C]	folding enthalpy [2] [kcal/mol]
GCGAAATTCGC ((((...))))	43.1	-18.2
GCGAACCCTCGC ((((....))))	47	-23.2
GCGAACGAAAGTTACCGC ((((((....)))..)))	37.7	-22.1
GCGAACGAAAGTTCACGC ((((((....)))..)))	48.9	-22.9
GCGAACGAAAGTTCTCGC ((((((....)))..)))	45.6	-18.8
GCGAACGAAAGTTGCCGC ((((((....)))..)))	42.4	-16.6
GCGAACGAAAGTTGCGC ((((((....))).)))	53.9	-36.9
GCGAACGAAAGTTTACGC ((((((....)))..)))	43	-21.2
GCGAACGAAAGTTTTCGC ((((((....)))..)))	44.1	-26.6
GCGAACGCGAAAGCGCGC (((..(((....))))))	60.1	-14.7
GCGAACGGAAACATTCGC (((((.(....).)))))	48.2	-32.7
GCGAACGGAAACGCTCGC ((((.((....)).))))	55.7	-41.5
GCGAACGTCGC ((((...))))	45.8	-18.8
GCGAAGCATCGC ((((....))))	59.5	-8.14
GCGAAGCGAAAGCAACGC (((..((....))..)))	48.4	-11
GCGAAGCGAAAGCAGCGC (((..((....))..)))	57.7	-16.6
GCGAAGCGAAAGCTAAGC ((..(((....)))..))	54.4	-16.5
GCGAAGCGAAAGCTCCGC (((.(((....))).)))	50.9	-36.7
GCGAAGGGAAACCCTCGC ((((.((....)).))))	53.4	-42.3
GCGAAGGGAAACTTTCGC (((((.(....).)))))	51	-30.2
GCGAAGGTCGC ((((...))))	49.9	-15.3
GCGAATCCTCGC ((((....))))	46.3	-24.5
GCGAATCGAAAGATGCGC (((.(((....))).)))	60.6	-42.4
GCGAATTATCGC ((((....))))	47.8	-21.3
GCGAATTGTCGC ((((....))))	46	-17

Sequence	Tm [1] [°C]	folding enthalpy [2] [kcal/mol]
GCGACACGAAAGTGCGC (((.(((....))))))	63.9	-22.7
GCGACACTCGC ((((...))))	53.1	-18.2
GCGACAGCTCGC ((((....))))	67	-9.44
GCGACAGTTCGC ((((....))))	47.7	-17.4
GCGACATTTCGC ((((....))))	48.8	-22
GCGACCAATCGC ((((....))))	44	-23.6
GCGACCAGTCGC ((((....))))	57.3	-32.7
GCGACCGAAAGGTAGCGC ((((((....)))..)))	68.5	-31.7
GCGACCGAAAGGTATCGC ((((((....)))..)))	50.5	-27.7
GCGACCGAAAGGTGCGC ((((((....))).)))	67.1	-28.9
GCGACCGGAAACAGCCGC (((.(.(....).).)))	32.5	-21.1
GCGACCGGAAACGGTTGC ((.((((....)))).))	64.6	-41.1
GCGACCTCTCGC ((((....))))	46.9	-18.6
GCGACGAGTCGC ((((....))))	60.6	-36.6
GCGACGATTCGC ((((....))))	44.6	-15.9
GCGACGCGAAAGCCACGC (((..((....))..)))	48.7	-17.7
GCGACGCGAAAGCCTTGC ((.(.((....)).).))	35.9	-12
GCGACGCGAAAGCGCTGC ((..(((....)))..))	57.1	-17.5
GCGACGCGAAAGCTACGC (((..((....))..)))	52.5	-18.6
GCGACGGGAAACCGTTGC ((.((((....)))).))	61	-40
GCGACGTCTCGC ((((....))))	54.2	-13.3
GCGACTCCTCGC ((((....))))	48.6	-23.9
GCGACTCGTCGC ((((....))))	68.3	-33.6
GCGACTGGAAACGGTTGC ((.((.(....).)).))	43.9	-32.1
GCGACTGTCGC ((((...))))	48	-33

Sequence	Tm [1] [°C]	folding enthalpy [2] [kcal/mol]
GCGACTGTTCGC ((((....))))	47.8	-22.5
GCGACTTTCGC ((((...))))	49	-21.8
GCGAGAAGTCGC ((((....))))	50.2	-18.3
GCGAGAATTCGC ((((....))))	55.3	-21.8
GCGAGAGGAAACTCTCAC (.(((((....))))).)	39	-17.9
GCGAGAGTCGC ((((...))))	55.5	-11.3
GCGAGATGTCGC ((((....))))	49.4	-19.1
GCGAGCAATCGC ((((....))))	62.2	-23.8
GCGAGCACGAAAGTGCGC (((..(((....))))))	56.9	-8.47
GCGAGCATCGC ((((...))))	62.1	-21.8
GCGAGCCTTCGC ((((....))))	53.9	-31
GCGAGCGAAAGCTAACGC ((((((....)))..)))	52.6	-22.7
GCGAGCGAAAGCTGCGC ((((((....))).)))	68.9	-21.8
GCGAGCGGAAACGCCCAC (.(.(((....))).).)	34.2	-8.67
GCGAGCGGAAACGCCCGC (((.(((....))).)))	58.4	-35.4
GCGAGGATTCGC ((((....))))	54.7	-22.7
GCGAGGCGAAAGCACCGC (((..((....))..)))	61.8	-22.8
GCGAGGCGAAAGCCAGGC ((..(((....)))..))	56.4	-13.1
GCGAGGCGAAAGCCCTGC ((..(((....)))..))	57.6	-11.9
GCGAGGCGAAAGCGACGC (((..((....))..)))	62.1	-25.4
GCGAGGCGAAAGCTACGC (((..((....))..)))	62	-24.3
GCGAGGCGAAAGCTCCGC (((..((....))..)))	60	-25.2
GCGAGGCTCGC ((((...))))	52.8	-28.5
GCGAGGGCTCGC ((((....))))	51	-25.5
GCGAGGGGAAACCCCCGC (((.(((....))).)))	59.6	-27.5

Sequence	Tm [1] [°C]	folding enthalpy [2] [kcal/mol]
GCGAGGGGAAACCTTCGC ((((.((....)).))))	56.3	-35.4
GCGAGGGTTCGC ((((....))))	49.3	-15.7
GCGAGGTTCGC ((((...))))	48.7	-16.3
GCGAGTACTCGC ((((....))))	56.6	-30.6
GCGAGTCGTCGC ((((....))))	53.1	-22.3
GCGAGTGGAAACGCTTGC ((.((.(....).)).))	48.6	-22.3
GCGAGTTTCGC ((((...))))	51	-17.3
GCGATAACTCGC ((((....))))	45.9	-21.1
GCGATAATCGC ((((...))))	44.4	-20.7
GCGATAATTCGC ((((....))))	48.2	-23.5
GCGATAGGAAACTATTGC ((.((((....)))).))	45.6	-38.8
GCGATAGTTCGC ((((....))))	50.4	-21.8
GCGATATTTCGC ((((....))))	50.1	-23.2
GCGATCATTCGC ((((....))))	50.7	-26.6
GCGATCCATCGC ((((....))))	57.2	-27.3
GCGATCCCGAAAGGGCGC (((..(((....))))))	56.3	-20.6
GCGATCCTCGC ((((...))))	50.3	-20.9
GCGATCGAAAGATAACGC ((((((....)))..)))	44.3	-26.2
GCGATCGAAAGATACCGC ((((((....)))..)))	37.2	-23.8
GCGATCGAAAGATCACGC ((((((....)))..)))	48.2	-21.7
GCGATCGAAAGATGTCGC ((((((....)))..)))	43	-22.4
GCGATCGGTCGC ((((....))))	48.5	-31.6
GCGATCGTCGC ((((...))))	45.9	-20.2
GCGATGATCGC ((((...))))	46	-22.3
